The values below come from ChEMBL document CHEMBL4028867, “Design, Synthesis, and Characterization of N-Oxide-Containing Heterocycles with in Vivo Sterilizing Antitubercular Activity” (J Med Chem, 2017).

As a reminder, the IC50 is the midpoint of a concentration-inhibition curve. Broadly, the MIC90 is an inhibitory concentration at the 90% level, which refers to growth in some studies and to a panel of isolates in others.

Series [1] in a line: Chemical stability in PBS at pH 7.4 assessed as drug degradation after 10 hrs by HPLC-UV analysis. Particulars: read-out: Drug degradation. It is filed as physicochemical.
The test system of series [2] is Mus musculus. Kind of series: Toxicity in BALB/c mouse assessed as change in liver weight at 200 mg/kg, po qd administered via gavage after 10 days. It is filed as organism-based. Particulars: in vivo, 240 h. The gist of the method: (§1)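 Mice given one daily oral gavage dose of 200 mg/kg body weight for 10 days with daily behavioural monitoring (hippocratic screening); heart, lung, spleen, kidney and liver weights compared with controls by ANOVA and Dunnett's test, p < 0.05.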

The subject of series [3] is Mus musculus. The series is described as follows: Toxicity in BALB/c mouse assessed as change in kidney weight at 200 mg/kg, po qd administered via gavage after 10 days. The conditions noted are these: in vivo, 240 h. Type of series: organism-based. The gist of the method:
as §1

The target of the next series is Cytochrome P450 3A4 (Homo sapiens, UniProt P08684). Kind of series: Inhibition of CYP3A4 in human liver microsomes in presence of NADPH by LC-MS/MS analysis. Type of series: ADME. On the technique in general: Liver microsomes are a subcellular fraction often used to study metabolism.
In series [4] the test system is Mycobacterium tuberculosis. The series is described as follows: Upregulation of ribosomal protein gene in Mycobacterium tuberculosis H37Rv at 2 times MIC90 after 4 hrs by microarray analysis. Type of series: functional.
Series [5] concerns Mus musculus. Kind of series: Hepatotoxicity in BALB/c mouse assessed as change in alanine aminotransferase level in plasma at 200 mg/kg, po qd administered via gavage after 10 days. It is filed as toxicity, organism-based. Particulars: in vivo, 240 h.
Series [6] deals with Mus musculus. The series is described as follows: Toxicity in BALB/c mouse assessed as change in lung weight at 200 mg/kg, po qd administered via gavage after 10 days. Type of series: organism-based. The conditions noted are these: in vivo, 240 h. The method in brief:
as §1

The subject of series [7] is Mycobacterium tuberculosis. The series is described as follows: Up-regulation of […] gene EF-Tu in Mycobacterium tuberculosis H37Rv at 2 times MIC90 after 4 hrs by microarray analysis. It is filed as functional.
The test system of series [8] is Mycobacterium tuberculosis. The series is described as follows: Growth inhibition of Mycobacterium tuberculosis H37Rv exposed to plasma from BALB/c mouse treated with 300 mg/kg, po administered through microemulsion vehicle as single oral dose per gavage after 4 hrs by Resazurin microtiter assay. Type of series: functional. Particulars: read-out: GI. The gist of the method: (§2)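 The microemulsion was 10% cholesterol, 10% phosphatidylcholine/sodium oleate/polyoxyl 40 hydrogenated castor oil (3:6:8) and 80% phosphate buffer pH 7.4. Plasma taken at 0.3, 1, 2 or 4 h was tested by REMA for % Mtb growth inhibition, and plasma level was estimated against the in-vitro REMA MIC.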
A general note: The colour change of resazurin is a common sign of viable cells or microbes.

For series [9], the system named is Mycobacterium tuberculosis. Kind of series: Antitubercular activity against Mycobacterium tuberculosis H37Rv ATCC 27294 infected in mouse J774A.1 cells at 1.46 to 23.86 ug/ml after 3 days relative to control. It is filed as functional.
Series [10] deals with Mycobacterium tuberculosis. Kind of series: Antitubercular activity against Mycobacterium tuberculosis H37Rv ATCC 27294 in presence of 10% fetal bovine serum. It is filed as functional.
The subject of series [11] is Mycobacterium tuberculosis. Kind of series: Up-regulation of heat shock protein genes in Mycobacterium tuberculosis H37Rv at 2 times MIC after 4 hrs by microarray analysis. Type of series: functional.
The test system of series [12] is Mycobacterium tuberculosis. Kind of series: Growth inhibition of Mycobacterium tuberculosis H37Rv exposed to plasma from BALB/c mouse treated with 300 mg/kg, po administered through microemulsion vehicle as single oral dose per gavage after 2 hrs by Resazurin microtiter assay. It is filed as functional. Particulars: read-out: GI. The method in brief:
as §2

The subject of the next series is Staphylococcus aureus. The series is described as follows: Antimicrobial activity against Staphylococcus aureus ATCC 29213 at 200 uM incubated for 16 hrs. Type of series: functional.
Series [13] concerns Mus musculus. Kind of series: Hepatotoxicity in BALB/c mouse assessed as change in liver morphology at 200 mg/kg, po qd administered via gavage after 10 days by hematoxylin and eosin staining based analysis. Type of series: toxicity, organism-based. Particulars: in vivo, 240 h. The method in brief:
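BALB/c mice dosed orally by gavage once daily at 200 mg/kg; liver and kidney sections stained with H&E and examined for tissue morphology.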

Series [14] concerns Mycobacterium tuberculosis. The series is described as follows: Antitubercular activity against Mycobacterium tuberculosis Erdman infected in BALB/c mouse at 200 mg/kg, po qd dosed via gavage starting at 10 days post-infection and terminated at 29 day post-infection for 5 consecutive days each week and measured 3 day wash-out period at 31 day-postinfection. Type of series: functional, organism-based. The gist of the method: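 Drug in cholesterol/phospholipid microemulsion was given by oral gavage (200 μL) once daily, 5 days/week, from day 10 to day 29 post-infection; n = 7/group. After a 3-day washout, lungs were homogenized in HBSS-Tween at day 31 and plated on Middlebrook 7H11 for CFU.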

Series [15] concerns Mus musculus. The series is described as follows: Genotoxicity in Swiss mouse assessed as incidence of micronucleated peripheral blood reticulocytes at 50 to 500 mg/kg dosed via gavage by micronucleus assay. Type of series: toxicity, organism-based. Particulars: in vivo, po.
Series [16] deals with Mycobacterium tuberculosis. Kind of series: Antitubercular activity against Mycobacterium tuberculosis H37Rv ATCC 27294 under acidic pH 6 condition. It is filed as functional.
Series [17] can be described thus: Stability of the compound in PBS assessed as parent compound remaining at pH 5.5 after 24 hrs by HPLC-UV analysis. It is filed as physicochemical. Particulars: read-out: Stability.
A further series deals with T1, Cytochrome P450 2B6 (Homo sapiens, UniProt P20813).
T1 sequence (P20813 whole entry): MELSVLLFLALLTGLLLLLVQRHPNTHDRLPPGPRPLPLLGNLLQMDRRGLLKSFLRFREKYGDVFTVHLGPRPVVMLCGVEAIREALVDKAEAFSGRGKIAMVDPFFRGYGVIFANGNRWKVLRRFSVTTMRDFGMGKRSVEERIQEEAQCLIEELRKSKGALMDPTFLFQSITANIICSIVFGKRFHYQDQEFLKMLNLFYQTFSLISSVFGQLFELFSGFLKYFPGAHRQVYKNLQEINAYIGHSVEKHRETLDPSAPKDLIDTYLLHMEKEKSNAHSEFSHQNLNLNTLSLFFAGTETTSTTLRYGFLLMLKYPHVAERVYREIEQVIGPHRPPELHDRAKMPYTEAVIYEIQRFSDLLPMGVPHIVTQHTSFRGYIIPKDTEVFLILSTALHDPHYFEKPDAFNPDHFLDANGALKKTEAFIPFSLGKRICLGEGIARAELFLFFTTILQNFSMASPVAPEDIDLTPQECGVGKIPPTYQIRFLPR
Kind of series: Inhibition of CYP2B6 in human liver microsomes in presence of NADPH by LC-MS/MS analysis. It is filed as ADME.

SMILES strings stand for the structures. Values after ≈ are worked out from the molar mass of the structure shown. Active and inactive are the calls of the source. The rule behind the calls is not given here.

Sequence of Cytochrome P450 3A4 (P08684 whole entry): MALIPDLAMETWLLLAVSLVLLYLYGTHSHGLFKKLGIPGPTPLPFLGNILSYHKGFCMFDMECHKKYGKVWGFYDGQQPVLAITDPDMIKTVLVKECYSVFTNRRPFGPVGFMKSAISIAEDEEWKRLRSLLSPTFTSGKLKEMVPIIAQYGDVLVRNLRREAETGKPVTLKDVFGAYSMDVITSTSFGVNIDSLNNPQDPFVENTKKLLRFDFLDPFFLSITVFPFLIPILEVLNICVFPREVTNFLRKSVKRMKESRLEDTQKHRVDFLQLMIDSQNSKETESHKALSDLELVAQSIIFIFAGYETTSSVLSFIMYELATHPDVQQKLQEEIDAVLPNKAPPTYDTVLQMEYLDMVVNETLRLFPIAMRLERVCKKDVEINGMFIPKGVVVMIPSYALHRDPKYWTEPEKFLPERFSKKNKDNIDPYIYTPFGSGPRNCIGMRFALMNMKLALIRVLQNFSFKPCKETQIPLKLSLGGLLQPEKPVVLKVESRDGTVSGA

Take `O=C(N/N=C/c1ccc2no[n+]([O-])c2c1)c1ccncc1`: in series [1], the degraded at 10 h turned out to be 20%. For the same molecule, the Activity result in the series on Mus musculus [2], in the series on Mus musculus [3], with Mus musculus [5], in the series with Mus musculus [6], in the series with Mus musculus [13] and in the series on Mus musculus [15] was “Non-Toxic” throughout. The IC50 on Cytochrome P450 3A4 and on Cytochrome P450 2B6 was > 20 µM in each case. The outcome in series [4] and in [7] was Active. The results for the inhibition in vivo at 300 mg/kg in [8] and in series [12] were 51.3% and 76%, respectively. Also, the “inhibition (INH)” value in [9] came out at 90%. For the same molecule, the MIC90 in [10] came to 11.8 µM; in [16], 3.41 µM (≈ 0.966 µg/mL). The result (in [11]; with Staphylococcus aureus; in [14]) was inactive. In addition, the remaining at 24 h in series [17] worked out at 67%.
